In ChEMBL document CHEMBL3352176, “Synthesis and evaluation of novel dapsone-thalidomide hybrids for the treatment of type 2 leprosy reactions” (Bioorg Med Chem Lett, 2014):

How the values were obtained:
[1] = tested on: Salmonella typhimurium; experiment: Genotoxicity in Salmonella typhimurium TA100 at 1.25 ug/plate assessed as number of revertants per plate in presence of S9 liver extract (reference value: 128.9 +/- 7.3 no unit); type: toxicity, organism-based, Liver S9 fraction; conditions: salmonella enterica subsp. enterica serovar typhimurium
[2] = tested on: Mus musculus; experiment: Antinociceptive effect in mouse assessed as inhibition of acetic acid-induced abdominal constriction at 100 uM/kg, po; type: functional, Abdomen
[3] = tested on: L929; experiment: Antiinflammatory activity against mouse L929 cells assessed as inhibition of LPS-induced TNFalpha production at 125 uM after 48 hrs; type: functional; conditions: L929, 48 h
Method in brief: (§1)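 Mouse L929 fibroblasts were stimulated with lipopolysaccharide and exposed to compounds at 15.62 µM and 125 µM. TNFα was quantified in culture supernatants in pg/mL and expressed as percent decrease versus stimulated cells. Thalidomide served as the reference control.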

[4] = tested on: L929; experiment: Antiinflammatory activity against mouse L929 cells assessed as inhibition of LPS-induced TNFalpha production at 15.625 uM after 48 hrs; type: functional; conditions: L929, 48 h; method in brief: as §1
[5] = tested on: Mycobacterium leprae; experiment: Antimycobacterial activity against Mycobacterium leprae inoculated in mouse model assessed as mean number of bacilli at 200 mg/kg, po 5 days/week for 4 weeks (reference value: 3.56 x 10^6 cells); type: functional
[6] = Cytotoxicity against mouse L929 cells assessed as cell viability up to 150 uM; type: cell-based; conditions: read-out: Activity
[7] = tested on: L929; experiment: Antiinflammatory activity against mouse L929 cells assessed as inhibition of LPS-induced TNFalpha production after 48 hrs; type: functional, cell-based; method in brief: as §1
[8] = tested on: Salmonella typhimurium; experiment: Genotoxicity in Salmonella typhimurium TA102 at 3 ug/plate assessed as number of revertants per plate (reference value: 301 +/- 5.2 no unit); type: toxicity, organism-based; conditions: salmonella enterica subsp. enterica serovar typhimurium
[9] = tested on: Salmonella typhimurium; experiment: Genotoxicity in Salmonella typhimurium TA102 assessed as mutagenic index at 32 umol/plate; type: toxicity, organism-based; conditions: salmonella enterica subsp. enterica serovar typhimurium
[10] = tested on: Salmonella typhimurium; experiment: Genotoxicity in Salmonella typhimurium TA102 assessed as mutagenic index at 32 umol/plate in presence of S9 liver extract; type: toxicity, organism-based, Liver S9 fraction; conditions: salmonella enterica subsp. enterica serovar typhimurium
[11] = tested on: Salmonella typhimurium; experiment: Genotoxicity in Salmonella typhimurium TA100 assessed as mutagenic index at 32 umol/plate; type: toxicity, organism-based; conditions: salmonella enterica subsp. enterica serovar typhimurium
[12] = tested on: Salmonella typhimurium; experiment: Genotoxicity in Salmonella typhimurium TA100 assessed as mutagenic index at 32 umol/plate in presence of S9 liver extract; type: toxicity, organism-based, Liver S9 fraction; conditions: salmonella enterica subsp. enterica serovar typhimurium
[13] = tested on: Salmonella typhimurium; experiment: Genotoxicity in Salmonella typhimurium TA102 assessed as mutagenic index at 16 umol/plate in presence of S9 liver extract; type: toxicity, organism-based, Liver S9 fraction; conditions: salmonella enterica subsp. enterica serovar typhimurium
[14] = tested on: Salmonella typhimurium; experiment: Genotoxicity in Salmonella typhimurium TA102 assessed as mutagenic index at 16 umol/plate; type: toxicity, organism-based; conditions: salmonella enterica subsp. enterica serovar typhimurium
[15] = tested on: Salmonella typhimurium; experiment: Genotoxicity in Salmonella typhimurium TA100 assessed as mutagenic index at 16 umol/plate; type: toxicity, organism-based; conditions: salmonella enterica subsp. enterica serovar typhimurium
[16] = tested on: Salmonella typhimurium; experiment: Genotoxicity in Salmonella typhimurium TA100 assessed as mutagenic index at 16 umol/plate in presence of S9 liver extract; type: toxicity, organism-based, Liver S9 fraction; conditions: salmonella enterica subsp. enterica serovar typhimurium
[17] = tested on: Salmonella typhimurium; experiment: Genotoxicity in Salmonella typhimurium TA102 assessed as mutagenic index at 8 umol/plate; type: toxicity, organism-based; conditions: salmonella enterica subsp. enterica serovar typhimurium
[18] = tested on: Salmonella typhimurium; experiment: Genotoxicity in Salmonella typhimurium TA102 assessed as mutagenic index at 8 umol/plate in presence of S9 liver extract; type: toxicity, organism-based, Liver S9 fraction; conditions: salmonella enterica subsp. enterica serovar typhimurium
[19] = tested on: Salmonella typhimurium; experiment: Genotoxicity in Salmonella typhimurium TA100 assessed as mutagenic index at 8 umol/plate; type: toxicity, organism-based; conditions: salmonella enterica subsp. enterica serovar typhimurium
[20] = tested on: Salmonella typhimurium; experiment: Genotoxicity in Salmonella typhimurium TA100 assessed as mutagenic index at 8 umol/plate in presence of S9 liver extract; type: toxicity, organism-based, Liver S9 fraction; conditions: salmonella enterica subsp. enterica serovar typhimurium
[21] = tested on: Salmonella typhimurium; experiment: Genotoxicity in Salmonella typhimurium TA102 assessed as mutagenic index at 4 umol/plate; type: toxicity, organism-based; conditions: salmonella enterica subsp. enterica serovar typhimurium
[22] = tested on: Salmonella typhimurium; experiment: Genotoxicity in Salmonella typhimurium TA102 assessed as mutagenic index at 4 umol/plate in presence of S9 liver extract; type: toxicity, organism-based, Liver S9 fraction; conditions: salmonella enterica subsp. enterica serovar typhimurium
[23] = tested on: Salmonella typhimurium; experiment: Genotoxicity in Salmonella typhimurium TA100 assessed as mutagenic index at 4 umol/plate; type: toxicity, organism-based; conditions: salmonella enterica subsp. enterica serovar typhimurium
[24] = tested on: Salmonella typhimurium; experiment: Genotoxicity in Salmonella typhimurium TA100 assessed as mutagenic index at 4 umol/plate in presence of S9 liver extract; type: toxicity, organism-based, Liver S9 fraction; conditions: salmonella enterica subsp. enterica serovar typhimurium
[25] = tested on: Salmonella typhimurium; experiment: Genotoxicity in Salmonella typhimurium TA102 assessed as mutagenic index at 2 umol/plate; type: toxicity, organism-based; conditions: salmonella enterica subsp. enterica serovar typhimurium
[26] = tested on: Salmonella typhimurium; experiment: Genotoxicity in Salmonella typhimurium TA100 assessed as mutagenic index at 2 umol/plate; type: toxicity, organism-based; conditions: salmonella enterica subsp. enterica serovar typhimurium
[27] = tested on: Salmonella typhimurium; experiment: Genotoxicity in Salmonella typhimurium TA102 assessed as mutagenic index at 2 umol/plate in presence of S9 liver extract; type: toxicity, organism-based, Liver S9 fraction; conditions: salmonella enterica subsp. enterica serovar typhimurium
[28] = tested on: Salmonella typhimurium; experiment: Genotoxicity in Salmonella typhimurium TA100 assessed as mutagenic index at 2 umol/plate in presence of S9 liver extract; type: toxicity, organism-based, Liver S9 fraction; conditions: salmonella enterica subsp. enterica serovar typhimurium

Work on `Nc1ccc2cc3ccccc3cc2c1` [2-AMINOANTHRACENE] yielded an Activity [1] of 2540.

In the case of `O=C1CCC(N2C(=O)c3ccccc3C2=O)C(=O)N1` (stereo not drawn) [THALIDOMIDE], the “inhibition (INH)” value [2] is reported as 42.2%, the inhibition at 125 µM [3] is reported as 42.8% and the inhibition at 15.625 µM [4] is reported as 35.4%. It also gave an Activity [5] of 4600000.

In the case of `COc1cnc(NS(=O)(=O)c2ccc(N3C(=O)c4ccccc4C3=O)cc2)nc1`, the “inhibition (INH)” value [2] is reported as 27.57%, the viability [6] is reported as over 90% and the inhibition at 125 µM [3] is reported as 80.8%. For the same compound, the inhibition at 15.625 µM [4] was 73.5% and the inhibition [7] was “Dose-dependent effect”.

In the case of `NS(=O)(=O)c1ccc(N2C(=O)c3ccccc3C2=O)cc1`, the “inhibition (INH)” value [2] is reported as 26.75%, the viability [6] is reported as over 90% and the inhibition at 125 µM [3] is reported as 70.7%. The inhibition at 15.625 µM [4] was 53% and the inhibition [7] was “Dose-dependent effect”.

`COc1cccc2c1C(=O)c1c(O)c3c(c(O)c1C2=O)C[C@@](O)(C(C)=O)C[C@@H]3O[C@H]1C[C@H](N)[C@H](O)[C@H](C)O1` [DAUNORUBICIN] gave an Activity [8] of 902.

With `Nc1ccc(NS(=O)(=O)c2ccc(N3C(=O)c4ccccc4C3=O)cc2)cc1` the “inhibition (INH)” value [2] was 35.2%, the viability [6] was over 90% and the inhibition at 125 µM [3] was 40.6%. The inhibition at 15.625 µM [4] was 28.8% and the inhibition [7] was “Dose-dependent effect”.

In the case of `O=C1c2ccccc2C(=O)N1c1ccc(S(=O)(=O)Nc2ccccn2)cc1`, the “inhibition (INH)” value [2] is reported as 49.8%, the viability [6] is reported as over 90% and the inhibition at 125 µM [3] is reported as 66.6%. The inhibition at 15.625 µM [4] was 26.5% and the inhibition [7] was “Dose-dependent effect”.

In the case of `Cc1ccnc(NS(=O)(=O)c2ccc(N3C(=O)c4ccccc4C3=O)cc2)n1`, the “inhibition (INH)” value [2] is reported as 34.15%, the viability [6] is reported as over 90% and the inhibition at 125 µM [3] is reported as 87.8%. The inhibition at 15.625 µM [4] was 86.3%, the inhibition [7] was “Dose-dependent effect” and the Activity [5] was 2500000. It also gave an Activity [9] of 1.4, an Activity [10] of 1.38 and an Activity [11] of 1.59. For the same compound, the Activity [12] was 1.59, the Activity [13] was 1.31 and the Activity [14] was 1.36. The Activity [15] was 1.61, the Activity [16] was 1.64 and the Activity [17] was 1.26. It also gave an Activity [18] of 1.24, an Activity [19] of 1.33 and an Activity [20] of 1.33. The Activity [21] was 1.22, the Activity [22] was 1.17 and the Activity [23] was 1.19. For the same compound, the Activity [24] was 1.21, the Activity [25] was 1.08 and the Activity [26] was 1.07. It also gave an Activity [27] of 1.07 and an Activity [28] of 1.08.

In the case of `Cc1c(N(C)CS(=O)(=O)O)c(=O)n(-c2ccccc2)n1C` [METAMIZOLE], the “inhibition (INH)” value [2] is reported as 33.5%.

In the case of `Cc1cc(NS(=O)(=O)c2ccc(N3C(=O)c4ccccc4C3=O)cc2)no1`, the “inhibition (INH)” value [2] is reported as 17.9%, the viability [6] is reported as over 90% and the inhibition at 125 µM [3] is reported as 34.1%. For the same compound, the inhibition at 15.625 µM [4] was 16.2% and the inhibition [7] was “Dose-dependent effect”.

In the case of `O=C1c2ccccc2C(=O)N1c1ccc(S(=O)(=O)Nc2ncccn2)cc1`, the “inhibition (INH)” value [2] is reported as 39.1%, the viability [6] is reported as over 90% and the inhibition at 125 µM [3] is reported as 79.3%. For the same compound, the inhibition at 15.625 µM [4] was 33.7% and the inhibition [7] was “Dose-dependent effect”.

With `Cc1cc(C)nc(NS(=O)(=O)c2ccc(N3C(=O)c4ccccc4C3=O)cc2)n1` the “inhibition (INH)” value [2] was 27.37%, the viability [6] was over 90% and the inhibition at 125 µM [3] was 81.3%. For the same compound, the inhibition at 15.625 µM [4] was 53.9% and the inhibition [7] was “Dose-dependent effect”.

With `N=C(N)NS(=O)(=O)c1ccc(N2C(=O)c3ccccc3C2=O)cc1` the “inhibition (INH)” value [2] was 29.63%, the viability [6] was over 90% and the inhibition at 125 µM [3] was 7.24%. The inhibition at 15.625 µM [4] was 0% and the inhibition [7] was “Dose-dependent effect”.
